In the library only some 3.1% were active in any assay of this set; here they are far more common.
KCNK3 block – human KCNK3 channel inhibition, primary screen; 340,000 tested, 0.84% active; B-score at 10 µM; O14649; CHO-KCNK3 thallium flux, FluxOR fluorescence; active compounds read low;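 active means B-score under library mean minus 4 SD, starting fluorescence ratio at most library mean plus 5 SD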;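 further: more negative B-score means stronger inhibition of thallium flux through KCNK3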
KCNQ1 pot – potentiates or activates the human KCNQ1 potassium channel; B-score at 10 µM; P51787; 310,000 tested, 0.35% active; AID 2648; CHO-K1 KCNQ1, thallium flux FluxOR fluorescence; active compounds read high;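 active means fluorescence ratio B-score, a plate-corrected score, at least three library SD, with initial intensity B-score within 5 SD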
Target sequence (P51787 whole entry, looked up): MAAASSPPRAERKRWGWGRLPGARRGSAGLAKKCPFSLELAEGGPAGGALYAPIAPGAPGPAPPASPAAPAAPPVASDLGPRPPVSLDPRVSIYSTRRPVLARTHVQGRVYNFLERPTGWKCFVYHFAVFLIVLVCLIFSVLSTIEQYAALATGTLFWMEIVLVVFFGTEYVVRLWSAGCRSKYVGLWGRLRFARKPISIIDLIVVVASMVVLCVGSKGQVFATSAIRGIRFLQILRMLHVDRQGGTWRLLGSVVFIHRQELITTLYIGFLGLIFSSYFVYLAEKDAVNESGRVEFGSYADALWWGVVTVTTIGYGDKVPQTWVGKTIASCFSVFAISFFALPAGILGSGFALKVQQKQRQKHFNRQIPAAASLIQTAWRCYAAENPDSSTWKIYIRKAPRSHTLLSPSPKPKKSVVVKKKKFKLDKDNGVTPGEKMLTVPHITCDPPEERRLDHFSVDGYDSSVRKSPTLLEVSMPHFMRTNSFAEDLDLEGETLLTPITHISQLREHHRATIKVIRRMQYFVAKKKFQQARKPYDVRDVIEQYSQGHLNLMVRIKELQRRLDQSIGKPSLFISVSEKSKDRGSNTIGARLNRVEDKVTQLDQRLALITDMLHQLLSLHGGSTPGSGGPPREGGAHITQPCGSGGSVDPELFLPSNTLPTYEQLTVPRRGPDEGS
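Material: CHO-K1 cells stably expressing KCNQ1. Medium: assay buffer for compound exposure, DMSO matched across wells. Reagent: K+/Tl+ depolarizing stimulus. Compound dosing: single-concentration screen. Times: 37 °C overnight plating, 90-min dark dye load, 20-min compound pretreatment. Technique: FluxOR Tl+ flux fluorescence.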
KCNK9 block – inhibitors of human KCNK9 two-pore domain potassium channel. HEK293 KCNK9, FluxOR thallium flux fluorescence; active compounds read low. B-score at 10 µM. 310,000 tested, 1.2% active. AID 488922;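 active means ratio B-score over 3 SD below the library mean, with starting fluorescence within 5 SD of its mean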;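 further: negative B-score means less thallium flux so channel inhibition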
hERG rescue – compounds protecting human hERG from proarrhythmic drug block; activation (rescue from dofetilide block), less the hit threshold, % at 10 µM; CHO-hERG, FluxOR thallium flux, dofetilide IC70 present; 310,000 tested, 0.51% active;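 active means activation above the mean of controls blocked by dofetilide plus 5 SD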;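 further: thallium influx through hERG after potassium depolarization seen as dye fluorescence rise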
KCNQ1 inh – blocks the human KCNQ1 potassium channel | P51787 | CHO-K1 KCNQ1, FluxOR thallium flux fluorescence; active compounds read high | B-score at 10 µM | 310,000 tested, 1.3% active;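 active means compounds whose thallium flux B-score, printed positive for inhibition, exceeds three library SD while starting fluorescence stays within three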;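 further: channel opened by potassium depolarization with thallium stimulus after 20 min compound exposure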
KCNK9 inh conf – confirmation of human KCNK9 potassium channel inhibitors; HEK293 KCNK9 cells, FluxOR thallium flux fluorescence; AID 492992; 4,900 tested, 43% active; inhibition, % at 10 µM; shares compounds with KCNK9 block;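 active means thallium signal inhibited by more than 5 SD of the compound-free buffer control wells, on both duplicate plates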;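 further: 0% = assay buffer control wells without compound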
Kir21 sel – selectivity of KCNK9 modulators against mouse Kir2.1; shares compounds with KCNK9 block; AID 492993; Kir2.1 cells, FluxOR thallium flux fluorescence; 4,900 tested, 4% active; inhibition, % at 10 µM;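 active means thallium signal drop more than 5 SD beyond the mean of the no-compound control wells, seen in both duplicate plates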;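 further: signal is fluorescence rise after thallium addition divided by baseline fluorescence; plate controls were assay buffer only for no effect and full block by chlorpromazine control for full effect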
HEK293 Tl ctr – second counter-screen for KCNK9 modulators: effect in non-induced cells; shares compounds with KCNK9 block; non-induced KCNK9-HEK293, FluxOR thallium flux; inhibition, % at 10 µM; 4,900 tested, 40% active;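 active means thallium signal drop beyond 5 SD of the untreated control mean, on both duplicate plates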;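 further: plate controls were buffer only IC0 wells for no effect and SID17386958 at its maximal inhibitory level for full effect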
Starred values were filed as active, the others as inactive; i = inactive; . = no result given.

SMILES | KCNK3 block | KCNQ1 pot | KCNK9 block | hERG rescue | KCNQ1 inh | KCNK9 inh conf | Kir21 sel | HEK293 Tl ctr
CCC(C)(C)n1nnnc1C(c1cc2ccc(C)cc2[nH]c1=O)N(Cc1cccnc1)Cc1ccco1 (configuration not stated) | i | i | i | -1 | i | . | . | .
CCCCC(CC)COC1(c2ccccc2)OC(=O)c2ccccc21 (configuration not stated) | i | i | -18* | -6 | i | 76%* | i | 50%*
COC(=O)CCC[C@H]1CC2(C[C@H](CCCO[Si](C)(C)C(C)(C)C)N1C(=O)OC(C)(C)C)OCCO2 | i | . | . | . | . | . | . | .
C=CCOc1ccccc1CN(C(=O)CCl)c1ccc2c(c1)OCO2 | i | i | i | -6 | i | . | . | .
Cc1cc(-c2ccccc2)nc(N/N=C/c2ccc(O)cc2O)n1 | i | i | -15* | -17 | i | 75%* | i | 33%*
C=CCN(C)CC/C=C1\c2ccccc2CSc2ccccc21 | i | i | i | -12 | i | i | i | i
CCOC(=O)c1cc(-c2cccc(C(F)(F)F)c2)nc2nc(SC)[nH]c(=O)c12 | i | i | i | -6 | i | . | . | .
Cc1nc(C)n(CC(O)COc2ccc3ccccc3c2)n1 (configuration not stated) | i | i | i | -15 | i | . | . | .
CC(CC(=O)N1CCN(c2ccc(C(F)(F)F)cn2)CC1)n1ccnc1 (configuration not stated) | i | i | i | -13 | i | . | . | .
O=C(O)c1ccccc1-c1ccccc1C(=O)Nc1ccc(-c2nc3cc(Cl)ccc3o2)cc1 | i | i | i | -17 | i | i | i | i
CCOC(=O)C1=C(CSc2nc(C)cc(C)c2C#N)OC(N)=C(C#N)C1c1ccccc1 (configuration not stated) | i | i | -14* | -16 | i | 56%* | i | 48%*
O=C(NCCN1CCOCC1)c1ccc2c(c1)N(Cc1cccc(F)c1)C(=O)c1ccccc1S2 | i | i | i | -16 | i | . | . | .
COc1ccc(NC(=O)CN(C)Cc2cccs2)cc1Cl | -11* | i | -13* | -12 | i | 32%* | i | 33%*
O=S(=O)(c1ccc(Br)s1)N1CCN(Cc2ccc3c(c2)OCO3)CC1 | i | i | i | -3 | i | i | i | i
CCOc1cc(CNc2ccc3c(c2)OCCO3)cc(Br)c1OC | i | i | i | -8 | i | i | i | i
Cc1ccc(S(=O)(=O)CCC(=O)N(Cc2nnc(-c3ccc(Cl)cc3)o2)C2CC2)cc1 | i | . | . | . | . | . | . | .
C=CCCC(=O)Nc1nc(C)c(-c2csc(Nc3cc(OC)ccc3OC)n2)s1 | i | i | -8.7* | -4 | i | 56%* | i | 28%*
COc1ccccc1C/C(N)=N/OC(=O)COc1ccc(C)cc1C | i | i | i | -12 | i | i | i | i
O=C(OCC(=O)N1CCc2ccccc21)c1c2c(nc3ccccc13)CCCC2 | i | i | -13* | -5 | i | 53%* | i | i
O=C(O)c1ccc2c(c1)C1C=CCC1C(c1cc3c(cc1Br)OCO3)N2 (configuration not stated) | i | i | i | -4 | i | . | . | .
O=C(c1ccc2c(c1)OCO2)C1CCCN(Cc2cccn2-c2cccnc2)C1 (configuration not stated) | i | i | i | -7 | i | . | . | .
CSc1ccc(CN(C)CC(=O)N(C)CC(=O)Nc2ccccc2Br)cc1 | i | . | . | . | . | . | . | .
COc1ccc(CN(C)C(=O)C2CCN(S(=O)(=O)c3cccs3)CC2)cc1F | i | . | . | . | . | . | . | .
COc1ccccc1CCNC(=O)CSc1nc(=O)[nH]c2c1CCC2 | i | i | i | -11 | i | . | . | .
CC1CCCCN1S(=O)(=O)c1ccc(S(=O)(=O)N2CCCC2)cc1 (configuration not stated) | i | i | i | -12 | i | . | . | .
SMILES | KCNK3 block | KCNQ1 pot | KCNK9 block | hERG rescue | KCNQ1 inh | KCNK9 inh conf | Kir21 sel | HEK293 Tl ctr
Cc1ccc(C(=O)Nc2cc(Cl)ccc2N2CCCCC2)s1 | i | i | i | -12 | i | . | . | .
CCOc1cc(N2CCOCC2)c(OCC)cc1NC(=O)COC(=O)/C=C/c1ccc(OC(F)F)cc1 | i | i | i | -13 | i | . | . | .
COc1cc([N+](=O)[O-])cc(/C=N/NC(=O)CC#N)c1O | . | i | i | -12 | i | . | . | .
Cc1ccc2c(cnn2C(=O)CCC(=O)NC2CCCCC2)c1 | i | i | i | -8 | i | . | . | .
Cc1ccc(NC(=S)NNc2ccc([N+](=O)[O-])cc2S(=O)(=O)Nc2ccccc2C(=O)O)cc1C | i | i | i | -11 | i | i | i | i
Cc1ccc(NC(=O)COc2ccc(N(C)C(=O)C(C)(C)C)cc2)cc1S(=O)(=O)N1CCCCC1 | i | . | . | . | . | . | . | .
CCNC(=O)/C(C#N)=C/c1c(N2CCN(c3ccc(OC)cc3)CC2)nc2c(C)cccn2c1=O | i | i | i | -5 | i | . | . | .
COCCCn1c(=O)c2sccc2n2c(CCCC(=O)NCc3ccc(OC)cc3)nnc12 | i | i | i | -5 | i | . | . | .
CC(C)C1C(c2ccccc2)N(C)C(c2ccccc2)CC1(O)c1ccccc1 (configuration not stated) | i | i | i | -9 | i | . | . | .
COc1cccc(-c2nn(-c3ccccc3)cc2CN(C)Cc2ccno2)c1 | i | i | i | -8 | i | . | . | .
CCOC(=O)c1cnn(-c2nc(SC)nc3sc4c(c23)CCCC4)c1N | i | 12* | -16* | 9.2* | i | 66%* | i | 33%*
O=C(Nc1c[nH]c(=O)[nH]c1=O)c1ccc2c(c1)C(=O)N(c1cccc([N+](=O)[O-])c1)C2=O | i | i | i | 1 | i | . | . | .
Cc1ccc(S(=O)(=O)N2CCOC23CCN(C(=O)C(=O)NCc2ccccc2)CC3)cc1 | i | i | i | -11 | i | . | . | .
O=[N+]([O-])c1ccc(Oc2c(F)c(F)nc(N3CCCC3)c2F)cc1 | i | i | i | -4 | 7* | i | i | i
Cc1ccc(-n2nc3c(c2NC(=O)c2cccs2)CS(=O)(=O)C3)cc1C | i | i | i | -8 | i | . | . | .
COc1ccc2nc(SCC(=O)Nc3ccc4c(c3)CCC4)[nH]c2c1 | i | i | i | -12 | i | i | i | i

Screening data as filed in PubChem.
